Assay [1] addresses Serine/threonine-protein kinase WNK2 (Homo sapiens) (UniProt Q9Y3S1). As to the kind of experiment: Binding affinity to wild-type human partial length WNK2 (V47 to D482 residues) expressed in mammalian expression system assessed as residual binding level at 1 uM by Kinomescan method relative to control.
Assay [2] addresses MAP/microtubule affinity-regulating kinase 3 (Homo sapiens) (UniProt P27448). As to the kind of experiment: Binding affinity to wild-type human full length MARK3 (M1 to L729 residues) expressed in bacterial expression system assessed as residual binding level at 1 uM by Kinomescan method relative to control. In outline: (§1)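 KINOMEscan competition binding against 468 purified kinases/mutants, test compound at 1 µM; residual binding relative to control.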

In assay [3] the target is Testis-specific serine/threonine-protein kinase 3 (Homo sapiens) (UniProt Q96PN8). As to the kind of experiment: Binding affinity to wild-type human full length TSSK3 (M1 to T268 residues) expressed in mammalian expression system assessed as residual binding level at 1 uM by Kinomescan method relative to control. Put shortly: (§2)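 Single-concentration KINOMEscan (DiscoverX) binding screen at 1 μM against a panel of 468 purified kinases and mutants. The read-out is binding relative to control.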

Assay [4] concerns the target RAC-gamma serine/threonine-protein kinase (Homo sapiens) (UniProt Q9Y243). As to the kind of experiment: Binding affinity to wild-type human partial length AKT3 expressed in bacterial expression system assessed as residual binding level at 1 uM by Kinomescan method relative to control. Put shortly:
(§3)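 Kinome-wide competition binding screen against a panel of 468 purified kinases/mutants, with the test compound at a single concentration of 1 μM. Read-out is the relative binding activity of each kinase in the presence of compound.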

Assay [5] concerns Phosphatidylinositol 4,5-bisphosphate 3-kinase catalytic subunit alpha isoform (Homo sapiens), P42336 [H1047L]. As to the kind of experiment: Binding affinity to human partial length PIK3CA H1047L mutant (R108 to N1068 residues) expressed in mammalian expression system assessed as residual binding level at 1 uM by Kinomescan method relative to control. Put shortly:
(§4)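 Kinome-wide single-concentration binding screen (KINOMEscan) at 1 μM against a panel of 468 purified kinases and mutants. Read-out is relative binding of each kinase compared with control. Selectivity across the panel was summarised as an S(10) score.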

The test system of assay [6] is Receptor-type tyrosine-protein kinase FLT3 (Homo sapiens), P36888 [UNDEFINED MUTATION]. As to the kind of experiment: Binding affinity to human partial length FLT3 ITD mutant expressed in bacterial expression system assessed as residual binding level at 1 uM by Kinomescan method relative to control. In outline: as §4
For assay [7], the target named is Tyrosine-protein kinase JAK2 (Homo sapiens) (UniProt O60674). As to the kind of experiment: Binding affinity to wild-type human partial length JAK2 JH1 catalytic domain (A829 to G1132 residues) expressed in mammalian expression system assessed as residual binding level at 1 uM by Kinomescan method relative to control.
Assay [8] has as its target Casein kinase I isoform gamma-2 (Homo sapiens) (UniProt P78368). As to the kind of experiment: Binding affinity to wild-type human full length CSNK1G2 (M1 to K415 residues) expressed in bacterial expression system assessed as residual binding level at 1 uM by Kinomescan method relative to control. Put shortly:
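Single-concentration (1 μM) competition-binding screen run by KINOMEscan against a panel of 468 purified kinases and mutants. The read-out is the relative binding activity of the test compound to each kinase.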

The target of assay [9] is Cyclin-dependent kinase 14 (Homo sapiens) (UniProt O94921). As to the kind of experiment: Binding affinity to wild-type human full length PFTK1 (M1 to H451 residues) expressed in bacterial expression system assessed as residual binding level at 1 uM by Kinomescan method relative to control. Put shortly:
as §2

In assay [10] the target is Tyrosine-protein kinase JAK1 (Homo sapiens) (UniProt P23458). As to the kind of experiment: Binding affinity to wild-type human partial length JAK1 JH1 catalytic domain (V856 to K1154 residues) expressed in bacterial expression system assessed as residual binding level at 1 uM by Kinomescan method relative to control.
Assay [11] addresses Angiopoietin-1 receptor (Homo sapiens) (UniProt Q02763). As to the kind of experiment: Binding affinity to wild-type human partial length TIE2 (N804 to T1112 residues) expressed in bacterial expression system assessed as residual binding level at 1 uM by Kinomescan method relative to control.
Assay [12] deals with Serine/threonine-protein kinase DCLK3 (Homo sapiens) (UniProt Q9C098). As to the kind of experiment: Binding affinity to wild-type human partial length DCAMKL3 (E140 to V628 residues) expressed in bacterial expression system assessed as residual binding level at 1 uM by Kinomescan method relative to control. In outline:
as §3

In assay [13] the target is RAC-beta serine/threonine-protein kinase (Homo sapiens) (UniProt P31751). As to the kind of experiment: Binding affinity to wild-type human partial length AKT2 expressed in bacterial expression system assessed as residual binding level at 1 uM by Kinomescan method relative to control. Put shortly:
as §2

Assay [14] addresses Serine/threonine-protein kinase pim-3 (Homo sapiens) (UniProt Q86V86). As to the kind of experiment: Binding affinity to wild-type human partial length PIM3 (G16 to A317 residues) expressed in bacterial expression system assessed as residual binding level at 1 uM by Kinomescan method relative to control.
For assay [15], the system named is EOL1. As to the kind of experiment: Antitumor activity against human EOL-1 cells engrafted in ip dosed NOD-SCID mouse assessed as reduction of cell density in bone marrow administered 3 weeks post cell inoculation by FACS analysis. The format is functional, organism-based. In outline: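 Daily i.p. dosing started 3 weeks after inoculation at 7.5, 15 or 30 mg/kg/day. Mice monitored daily and euthanized when moribund or at hind-limb paralysis. Bone marrow cells, after red-cell lysis, stained with PE anti-HLA-ABC and counted by flow cytometry.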

Assay [16] deals with Mitogen-activated protein kinase 1 (Homo sapiens) (UniProt P28482). As to the kind of experiment: Binding affinity to wild-type human full length ERK2 (M1 to S360 residues) expressed in bacterial expression system assessed as residual binding level at 1 uM by Kinomescan method relative to control. In outline: as §1
The target of assay [17] is Tyrosine-protein kinase JAK3 (Homo sapiens) (UniProt P52333). As to the kind of experiment: Binding affinity to wild-type human partial length JAK3 JH1 catalytic domain (I781 to S1124 residues) expressed in mammalian expression system assessed as residual binding level at 1 uM by Kinomescan method relative to control.
Assay [18] deals with Ribosomal protein S6 kinase alpha-4 (Homo sapiens) (UniProt O75676). As to the kind of experiment: Binding affinity to wild-type human partial length C-terminal RPS6KA4 kinase domain 2 (M375 to T705 residues) expressed in mammalian expression system assessed as residual binding level at 1 uM by Kinomescan method relative to control.
Assay [19] deals with Serine/threonine-protein kinase D3 (Homo sapiens) (UniProt O94806). As to the kind of experiment: Binding affinity to wild-type human partial length PRKD3 (S543 to E863 residues) expressed in bacterial expression system assessed as residual binding level at 1 uM by Kinomescan method relative to control.
The target of assay [20] is Phosphatidylinositol 5-phosphate 4-kinase type-2 beta (Homo sapiens) (UniProt P78356). As to the kind of experiment: Binding affinity to wild-type human full length PIP5K2B (M1 to T416 residues) expressed in bacterial expression system assessed as residual binding level at 1 uM by Kinomescan method relative to control. In outline:
as §1

Assay [21] addresses Cyclin-dependent kinase 16 (Homo sapiens) (UniProt Q00536). As to the kind of experiment: Binding affinity to wild-type human partial length PCTK1 (G160 to A474 residues) expressed in mammalian expression system assessed as residual binding level at 1 uM by Kinomescan method relative to control.

The structures appear in SMILES notation.

Sequence of MAP/microtubule affinity-regulating kinase 3 (Homo sapiens) (P27448 whole entry, looked up, the tested form may be a part): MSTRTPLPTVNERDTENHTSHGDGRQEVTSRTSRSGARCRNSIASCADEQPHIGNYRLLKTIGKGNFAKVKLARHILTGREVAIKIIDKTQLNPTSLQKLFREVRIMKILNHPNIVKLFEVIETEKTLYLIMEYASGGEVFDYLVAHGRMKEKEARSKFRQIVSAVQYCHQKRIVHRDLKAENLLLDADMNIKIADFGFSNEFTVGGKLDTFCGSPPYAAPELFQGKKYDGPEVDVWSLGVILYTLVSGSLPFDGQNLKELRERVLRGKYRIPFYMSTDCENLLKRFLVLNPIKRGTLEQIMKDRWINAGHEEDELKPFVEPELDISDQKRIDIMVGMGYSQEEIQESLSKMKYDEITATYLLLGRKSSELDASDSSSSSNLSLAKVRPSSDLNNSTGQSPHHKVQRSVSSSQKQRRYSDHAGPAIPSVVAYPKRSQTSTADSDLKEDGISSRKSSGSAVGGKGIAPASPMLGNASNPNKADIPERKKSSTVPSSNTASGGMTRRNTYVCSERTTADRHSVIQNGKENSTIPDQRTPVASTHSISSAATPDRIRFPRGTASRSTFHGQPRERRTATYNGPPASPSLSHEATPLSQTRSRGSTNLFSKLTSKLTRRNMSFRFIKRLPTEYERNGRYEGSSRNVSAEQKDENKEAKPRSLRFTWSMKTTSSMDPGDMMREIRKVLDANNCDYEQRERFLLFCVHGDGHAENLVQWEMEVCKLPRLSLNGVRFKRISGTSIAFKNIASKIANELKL
Sequence of Mitogen-activated protein kinase 1 (Homo sapiens) (P28482 whole entry, the tested form may be a part): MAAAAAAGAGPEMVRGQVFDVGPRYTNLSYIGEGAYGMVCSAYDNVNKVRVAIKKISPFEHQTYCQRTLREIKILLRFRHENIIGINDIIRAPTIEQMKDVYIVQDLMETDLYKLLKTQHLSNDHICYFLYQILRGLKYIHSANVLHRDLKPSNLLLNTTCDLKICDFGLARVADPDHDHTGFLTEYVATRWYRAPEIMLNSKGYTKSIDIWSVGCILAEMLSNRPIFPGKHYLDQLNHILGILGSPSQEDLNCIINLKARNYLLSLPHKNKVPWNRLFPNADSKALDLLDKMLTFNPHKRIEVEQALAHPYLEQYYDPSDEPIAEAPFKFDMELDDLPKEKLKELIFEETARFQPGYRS
Sequence of Cyclin-dependent kinase 14 (Homo sapiens) (O94921 whole entry, the tested form may be a part): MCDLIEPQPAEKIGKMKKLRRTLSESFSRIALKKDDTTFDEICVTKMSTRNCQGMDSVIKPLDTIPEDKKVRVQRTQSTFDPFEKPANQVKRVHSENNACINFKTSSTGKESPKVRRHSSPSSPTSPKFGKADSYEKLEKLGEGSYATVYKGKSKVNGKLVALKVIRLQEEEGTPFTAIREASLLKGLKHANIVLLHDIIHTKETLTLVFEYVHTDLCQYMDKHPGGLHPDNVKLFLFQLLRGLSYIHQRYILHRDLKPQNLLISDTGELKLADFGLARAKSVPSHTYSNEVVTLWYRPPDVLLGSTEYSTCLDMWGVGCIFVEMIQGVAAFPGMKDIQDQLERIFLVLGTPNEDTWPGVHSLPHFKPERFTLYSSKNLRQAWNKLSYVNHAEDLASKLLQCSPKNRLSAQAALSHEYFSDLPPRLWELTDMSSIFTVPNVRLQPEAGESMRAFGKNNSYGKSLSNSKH
Sequence of Phosphatidylinositol 4,5-bisphosphate 3-kinase catalytic subunit alpha isoform (Homo sapiens), P42336 [H1047L] (P42336 whole entry H1047L, the tested form may be a part, canonical isoform): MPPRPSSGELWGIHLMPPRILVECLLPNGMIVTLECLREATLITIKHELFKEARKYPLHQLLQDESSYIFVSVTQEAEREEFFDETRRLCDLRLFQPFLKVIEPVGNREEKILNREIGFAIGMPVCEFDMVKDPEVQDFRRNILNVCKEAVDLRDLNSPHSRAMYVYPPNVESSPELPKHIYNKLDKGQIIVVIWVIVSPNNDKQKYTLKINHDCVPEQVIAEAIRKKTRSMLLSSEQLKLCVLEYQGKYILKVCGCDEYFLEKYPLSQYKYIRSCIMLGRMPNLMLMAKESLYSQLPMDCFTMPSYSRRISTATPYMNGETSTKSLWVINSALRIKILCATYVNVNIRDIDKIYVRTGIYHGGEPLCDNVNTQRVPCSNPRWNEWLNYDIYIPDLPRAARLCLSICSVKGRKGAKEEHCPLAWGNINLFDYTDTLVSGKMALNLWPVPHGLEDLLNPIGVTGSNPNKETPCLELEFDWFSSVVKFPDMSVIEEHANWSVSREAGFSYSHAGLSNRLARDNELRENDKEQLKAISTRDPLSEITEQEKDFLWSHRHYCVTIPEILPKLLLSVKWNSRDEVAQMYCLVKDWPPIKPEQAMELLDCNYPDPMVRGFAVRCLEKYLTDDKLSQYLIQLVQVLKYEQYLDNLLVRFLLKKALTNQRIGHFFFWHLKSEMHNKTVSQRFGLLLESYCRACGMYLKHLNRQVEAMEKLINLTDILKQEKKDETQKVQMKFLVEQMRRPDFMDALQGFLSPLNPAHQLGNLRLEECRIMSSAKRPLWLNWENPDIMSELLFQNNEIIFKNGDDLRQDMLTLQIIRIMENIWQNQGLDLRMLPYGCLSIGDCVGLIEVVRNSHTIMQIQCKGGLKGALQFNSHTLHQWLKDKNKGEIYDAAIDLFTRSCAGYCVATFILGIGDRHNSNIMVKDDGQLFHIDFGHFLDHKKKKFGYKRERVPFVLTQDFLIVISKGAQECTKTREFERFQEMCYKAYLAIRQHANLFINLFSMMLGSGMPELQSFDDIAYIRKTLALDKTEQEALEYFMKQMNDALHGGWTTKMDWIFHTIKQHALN
Sequence of RAC-beta serine/threonine-protein kinase (Homo sapiens) (P31751 whole entry): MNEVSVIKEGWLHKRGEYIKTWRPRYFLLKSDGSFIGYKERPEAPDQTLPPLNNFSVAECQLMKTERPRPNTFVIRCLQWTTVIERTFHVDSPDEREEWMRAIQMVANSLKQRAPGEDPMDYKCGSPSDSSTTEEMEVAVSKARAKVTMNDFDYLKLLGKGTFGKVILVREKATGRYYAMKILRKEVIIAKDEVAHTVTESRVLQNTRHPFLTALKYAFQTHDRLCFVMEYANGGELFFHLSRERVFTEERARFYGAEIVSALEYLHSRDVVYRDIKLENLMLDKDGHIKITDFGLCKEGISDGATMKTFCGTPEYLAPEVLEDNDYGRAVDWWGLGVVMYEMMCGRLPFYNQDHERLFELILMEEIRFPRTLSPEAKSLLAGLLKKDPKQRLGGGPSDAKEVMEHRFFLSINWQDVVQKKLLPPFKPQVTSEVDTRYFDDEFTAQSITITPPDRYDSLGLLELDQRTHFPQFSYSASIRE
Sequence of RAC-gamma serine/threonine-protein kinase (Homo sapiens) (Q9Y243 whole entry): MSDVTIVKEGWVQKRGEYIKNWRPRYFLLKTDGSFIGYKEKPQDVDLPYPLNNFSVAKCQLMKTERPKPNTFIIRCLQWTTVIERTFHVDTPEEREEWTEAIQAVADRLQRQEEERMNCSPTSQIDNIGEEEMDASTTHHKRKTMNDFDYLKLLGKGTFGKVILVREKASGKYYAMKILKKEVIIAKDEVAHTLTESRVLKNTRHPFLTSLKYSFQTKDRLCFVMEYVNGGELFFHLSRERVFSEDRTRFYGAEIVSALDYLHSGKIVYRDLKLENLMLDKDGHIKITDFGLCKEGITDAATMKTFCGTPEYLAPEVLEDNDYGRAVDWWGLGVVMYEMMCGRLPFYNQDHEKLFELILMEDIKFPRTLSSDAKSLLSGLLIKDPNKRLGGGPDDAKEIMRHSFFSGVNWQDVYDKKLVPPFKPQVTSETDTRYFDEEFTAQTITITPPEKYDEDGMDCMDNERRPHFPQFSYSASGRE
Sequence of Tyrosine-protein kinase JAK2 (Homo sapiens) (O60674 whole entry, the tested form may be a part, canonical isoform): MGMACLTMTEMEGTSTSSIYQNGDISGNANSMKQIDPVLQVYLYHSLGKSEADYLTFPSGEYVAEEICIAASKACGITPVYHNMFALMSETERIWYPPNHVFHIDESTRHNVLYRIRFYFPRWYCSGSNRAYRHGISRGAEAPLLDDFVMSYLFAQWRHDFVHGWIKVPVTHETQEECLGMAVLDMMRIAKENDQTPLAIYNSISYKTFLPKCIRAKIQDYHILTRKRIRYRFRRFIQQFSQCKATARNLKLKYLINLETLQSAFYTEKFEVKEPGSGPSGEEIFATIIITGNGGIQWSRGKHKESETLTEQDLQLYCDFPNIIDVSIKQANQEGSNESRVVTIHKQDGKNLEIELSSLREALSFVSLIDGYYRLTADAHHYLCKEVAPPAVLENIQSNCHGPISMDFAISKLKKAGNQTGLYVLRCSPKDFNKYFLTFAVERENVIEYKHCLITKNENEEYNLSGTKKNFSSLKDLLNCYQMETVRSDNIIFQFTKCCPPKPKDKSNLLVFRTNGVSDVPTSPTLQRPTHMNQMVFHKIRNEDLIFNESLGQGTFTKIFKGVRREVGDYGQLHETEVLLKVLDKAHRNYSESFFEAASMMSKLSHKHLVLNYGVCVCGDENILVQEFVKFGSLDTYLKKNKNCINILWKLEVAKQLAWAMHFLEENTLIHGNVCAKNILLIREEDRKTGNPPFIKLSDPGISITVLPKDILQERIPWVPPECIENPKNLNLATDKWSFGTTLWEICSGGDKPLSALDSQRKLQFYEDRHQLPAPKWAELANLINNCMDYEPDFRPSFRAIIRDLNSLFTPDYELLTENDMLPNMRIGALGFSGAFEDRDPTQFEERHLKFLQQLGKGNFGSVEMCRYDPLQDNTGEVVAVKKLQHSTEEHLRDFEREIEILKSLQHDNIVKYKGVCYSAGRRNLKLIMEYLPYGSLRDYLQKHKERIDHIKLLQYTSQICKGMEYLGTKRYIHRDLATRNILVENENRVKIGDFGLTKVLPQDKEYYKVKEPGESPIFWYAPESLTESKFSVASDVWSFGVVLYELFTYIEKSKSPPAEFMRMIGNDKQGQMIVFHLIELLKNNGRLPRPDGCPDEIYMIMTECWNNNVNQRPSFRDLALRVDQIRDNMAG
Sequence of Testis-specific serine/threonine-protein kinase 3 (Homo sapiens) (Q96PN8 whole entry, the tested form may be a part): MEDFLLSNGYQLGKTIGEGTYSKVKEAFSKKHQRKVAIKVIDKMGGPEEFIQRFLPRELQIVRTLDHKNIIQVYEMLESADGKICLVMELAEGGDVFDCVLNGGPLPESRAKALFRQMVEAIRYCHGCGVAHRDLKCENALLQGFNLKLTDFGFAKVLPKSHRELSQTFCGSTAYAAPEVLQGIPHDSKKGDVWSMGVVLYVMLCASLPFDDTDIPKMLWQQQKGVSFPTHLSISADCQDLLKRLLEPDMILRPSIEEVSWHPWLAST

For `Cc1ccc(NC(=O)c2ccc(CN(CCN(C)C)C(=O)c3cccnc3)cc2)cc1Nc1nccc(-c2cccnc2)n1`, the Activity in assay [1] amounted to 100%; in assay [2] it was 80%; in assay [3], 100%; in [4], 92%; in assay [5] it was 88%; in assay [6], 81%. The Activity in assay [7] was 95%; in [8], 99%; in assay [9] it was 90%; in assay [10] it was 100%; in assay [11], 93%; in assay [12] it was 89%. The Activity in [13] is 100%; in assay [14] it was 100%; in assay [15] it was “Dose-dependent effect”; in assay [16], 83%; in [17], 100%; in [18], 100%. In addition, the values for the Activity in assay [19], in assay [20] and in assay [21] were 100%, 83% and 100%, respectively.

These data come from ChEMBL document CHEMBL4229344 (Eur J Med Chem, 2018).
